Assay type in all cases: functional, cell-based
The subject of one assay is MG-63. Briefly: Cytotoxicity against human MG63 cells assessed as decrease in cell viability after 48 hrs by MTT assay. Conditions: MG-63, 48 h. Summed up: (§1)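 Cells grown in DMEM Glutamax with 10% FBS, 2.5 μg/mL fungizone, 100 IU/mL penicillin and 100 μg/mL streptomycin. Seeded at 3.3 × 10^4 cells/mL and left 24 h (37 °C, 5% CO2) to adhere. Pure compounds added as dilutions from 50 to 0.003 μg/mL for 48 h. MTT 0.5 mg/mL for 3 h, formazan dissolved in DMSO, absorbance read at 550 nm. Triplicates averaged; IC50 taken from dose–response curves.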

A further assay has as its system RKO. Briefly: Cytotoxicity against human RKO cells assessed as decrease in cell viability after 48 hrs by MTT assay. The method, boiled down: as §1
(In general: Tetrazolium dyes change colour on reduction, which living cells bring about.)

Another assay relates to T47D. As to the kind of experiment: Cytotoxicity against human T47D cells assessed as decrease in cell viability after 48 hrs by MTT assay. Summed up: as §1

IC50 data for eight molecules are collected here from ChEMBL document CHEMBL4000159, “Bartolosides E-K from a Marine Coccoid Cyanobacterium” (J Nat Prod, 2016).

Usually IC50 stands for the point on the concentration scale where inhibition reaches its midpoint.

For `CCCCCCC(Cl)CCCCCc1c(O)cc(CCCCCCC(Cl)CCCC)cc1O[C@@H]1OC[C@@H](O)[C@H](O)[C@H]1O` (some centres undefined), the IC50 is 39 µM with MG-63, 40 µM in the assay with RKO and 22 µM with T47D.

Turning to `CCCCCCCCCC(Cl)CCCCCc1cc(O)c(CCCCCC(Cl)CCCCCC)c(O[C@@H]2OC[C@@H](O)[C@H](O)[C@H]2O)c1` (some centres undefined), the IC50 in the assay on MG-63, in the assay on RKO and in the assay on T47D was more than 10 µM throughout.

With `CCCCCCC(Cl)CCCCCc1cc(O)c(CCCCCC(Cl)CCCCCC)c(O[C@@H]2OC[C@@H](O)[C@H](O)[C@H]2O)c1` (some centres undefined), the concentration for half-maximal inhibition (IC50) in the assay on MG-63, in the assay with RKO and in the assay with T47D was more than 10 µM each time.

For `CCCCCCCC(Cl)(Cl)CCCCCc1cc(O)c(CCCCCC(Cl)CCCCCC)c(O[C@@H]2OC[C@@H](O)[C@H](O)[C@H]2O)c1` (some centres undefined), the IC50 was more than 10 µM with MG-63, more than 10 µM in the assay with RKO and 59.8 µM in the assay on T47D.

Regarding `CCCCCCCC(Cl)CCCCCc1cc(O)c(CCCCCC(Cl)CCCCCC)c(O[C@@H]2OC[C@@H](O)[C@H](O)[C@H]2O)c1` (some centres undefined), the figures for the IC50 in the assay with MG-63, in the assay with RKO and with T47D were 22 µM, 40 µM and 23 µM, respectively.

Turning to `CCCCCCCCC(Cl)CCCCCc1cc(O)c(CCCCCC(Cl)CCCCCC)c(O[C@@H]2OC[C@@H](O)[C@H](O)[C@H]2O)c1` (some centres undefined), the IC50 with MG-63, in the assay on RKO and with T47D was more than 10 µM throughout.

Consider `CCCCCCCCCCCCCc1cc(O)c(CCCCCC(Cl)CCCCCC)c(O[C@@H]2OC[C@@H](O)[C@H](O)[C@H]2O)c1` (some centres undefined), for which the IC50 with MG-63, with RKO and in the assay on T47D was more than 10 µM throughout.

As to `CCCCCCCCCCCc1cc(O)c(CCCCCC(Cl)CCCCCC)c(O[C@@H]2OC[C@@H](O)[C@H](O)[C@H]2O)c1` (some centres undefined), the half-maximal inhibitory concentration (IC50) in the assay on MG-63, in the assay on RKO and in the assay on T47D was more than 10 µM in each case.
